From ChEMBL document CHEMBL1133529, “Solid-phase synthesis and biological evaluation of a combinatorial library of philanthotoxin analogues” (J Med Chem, 2000)

tested on: not listed separately; experiment: Tested for antagonist activity on non-NMDAR (expressed in Xenopus Oocytes) from rat brain mRNA.; type: functional, cell-based
How it was run: (§1)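 Xenopus laevis oocytes injected with rat brain RNA, kept at 18 °C ≥3 days, voltage-clamped at -80 mV. Bath saline: 120 mM NaCl, 2 mM KCl, 1.8 mM CaCl2, 10 mM HEPES pH 7.5. 100 µM kainic acid perfused 120 s, antagonist co-applied 40-80 s. IC50 from decrease of kainate-evoked current.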

SMILES | IC50 [µM]
CCCC(=O)N[C@@H](Cc1ccc(O)cc1)C(=O)NCCCOCCCCOCCCN | > 100
CCCC(=O)N[C@@H](Cc1ccc(O)cc1)C(=O)NCCCCCCCCCCCCN | > 100
CCCC(=O)N[C@@H](Cc1ccc(O)cc1)C(=O)NCCCNCCCCNCCCN [PHILANTHOTOXIN 343] | 0.75

molecular target: T1, Acetylcholine receptor; alpha1/beta1/delta/gamma (Homo sapiens, UniProt P02708+P07510+P11230+Q07001); experiment: Antagonist activity at human muscle-type nAChR (embryonic muscle) expressed in TE671 cells; (peak value).; type: functional, cell-based, TE-671
T1 sequence (P02708 whole entry): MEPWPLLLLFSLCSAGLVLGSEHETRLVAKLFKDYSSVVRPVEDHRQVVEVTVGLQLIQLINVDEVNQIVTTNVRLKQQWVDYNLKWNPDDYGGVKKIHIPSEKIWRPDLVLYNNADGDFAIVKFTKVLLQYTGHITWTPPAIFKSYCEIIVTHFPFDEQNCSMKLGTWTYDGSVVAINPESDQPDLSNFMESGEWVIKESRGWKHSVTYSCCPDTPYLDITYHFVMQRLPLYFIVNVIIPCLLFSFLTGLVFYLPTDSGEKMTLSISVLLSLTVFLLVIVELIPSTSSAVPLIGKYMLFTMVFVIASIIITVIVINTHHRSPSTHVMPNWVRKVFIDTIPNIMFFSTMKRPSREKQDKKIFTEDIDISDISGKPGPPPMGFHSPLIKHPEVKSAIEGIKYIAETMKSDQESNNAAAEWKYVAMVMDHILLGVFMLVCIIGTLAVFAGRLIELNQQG
T1 sequence (P07510 whole entry): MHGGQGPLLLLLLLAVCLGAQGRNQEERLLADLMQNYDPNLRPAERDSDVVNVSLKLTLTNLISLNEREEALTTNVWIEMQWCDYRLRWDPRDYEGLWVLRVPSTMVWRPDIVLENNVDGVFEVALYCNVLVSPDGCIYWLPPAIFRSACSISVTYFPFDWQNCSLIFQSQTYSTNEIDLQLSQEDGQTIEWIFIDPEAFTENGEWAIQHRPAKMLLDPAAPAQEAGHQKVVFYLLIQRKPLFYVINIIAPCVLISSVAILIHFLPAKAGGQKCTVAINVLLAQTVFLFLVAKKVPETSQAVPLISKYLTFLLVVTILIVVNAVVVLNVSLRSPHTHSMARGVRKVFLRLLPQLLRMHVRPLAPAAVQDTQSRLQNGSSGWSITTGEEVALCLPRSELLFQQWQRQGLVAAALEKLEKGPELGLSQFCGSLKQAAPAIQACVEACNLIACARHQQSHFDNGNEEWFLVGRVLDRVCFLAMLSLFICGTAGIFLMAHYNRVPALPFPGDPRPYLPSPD
T1 sequence (P11230 whole entry): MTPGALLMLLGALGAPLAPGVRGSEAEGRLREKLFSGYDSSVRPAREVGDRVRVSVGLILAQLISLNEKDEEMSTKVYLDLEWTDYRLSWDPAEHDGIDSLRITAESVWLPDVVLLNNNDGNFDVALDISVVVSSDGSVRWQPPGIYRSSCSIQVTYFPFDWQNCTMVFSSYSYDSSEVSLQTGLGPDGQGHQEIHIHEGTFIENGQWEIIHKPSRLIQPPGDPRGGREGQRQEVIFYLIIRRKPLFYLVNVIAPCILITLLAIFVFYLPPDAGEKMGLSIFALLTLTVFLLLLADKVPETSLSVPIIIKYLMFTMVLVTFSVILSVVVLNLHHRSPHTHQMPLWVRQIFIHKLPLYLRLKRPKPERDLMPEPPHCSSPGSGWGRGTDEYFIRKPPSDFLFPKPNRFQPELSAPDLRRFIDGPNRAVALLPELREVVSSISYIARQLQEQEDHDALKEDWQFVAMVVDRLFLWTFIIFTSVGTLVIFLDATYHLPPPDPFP
T1 sequence (Q07001 whole entry): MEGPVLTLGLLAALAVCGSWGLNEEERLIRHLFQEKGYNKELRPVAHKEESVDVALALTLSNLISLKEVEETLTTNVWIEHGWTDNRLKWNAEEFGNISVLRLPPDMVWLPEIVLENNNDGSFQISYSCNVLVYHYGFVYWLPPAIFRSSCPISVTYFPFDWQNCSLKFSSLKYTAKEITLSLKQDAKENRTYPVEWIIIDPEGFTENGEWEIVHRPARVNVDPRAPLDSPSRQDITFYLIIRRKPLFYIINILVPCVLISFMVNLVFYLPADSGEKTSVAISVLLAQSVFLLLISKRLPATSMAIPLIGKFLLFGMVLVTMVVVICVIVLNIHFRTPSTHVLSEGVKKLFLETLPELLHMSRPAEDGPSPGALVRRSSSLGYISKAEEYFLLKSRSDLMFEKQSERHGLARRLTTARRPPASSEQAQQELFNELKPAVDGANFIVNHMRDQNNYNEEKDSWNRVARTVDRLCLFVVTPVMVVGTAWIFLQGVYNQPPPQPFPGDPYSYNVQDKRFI
How it was run: (§2)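 Whole-cell patch clamp of TE671 cells (embryonic muscle-type nAChR) at 17-23 °C. Pipette: 140 mM CsCl, 1 mM CaCl2, 11 mM EDTA, 5 mM HEPES pH 7.2. Compound co-applied with 10 µM acetylcholine as 1-s pulses ≥30 s apart; IC50 from peak and end currents.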

SMILES | IC50 [µM]
NCCCNCCCCNCCCNC(=O)[C@H](Cc1ccc(O)cc1)NC(=O)Cc1ccccc1 | 249
NCCCNCCCCNCCCNC(=O)[C@H](Cc1ccc(O)cc1)NC(=O)CC1CCCCC1 | 86.9
NCCCOCCCCOCCCNC(=O)[C@H](Cc1ccc(O)cc1)NC(=O)Cc1ccccc1 | 35
NCCCOCCCCOCCCNC(=O)[C@H](Cc1ccc(O)cc1)NC(=O)CC1CCCCC1 | 25.9
NCCCCCCCCCCCCNC(=O)[C@H](Cc1ccc(O)cc1)NC(=O)CC1CCCCC1 | > 1000
NCCCCCCCCCCCCNC(=O)[C@H](Cc1ccc(O)cc1)NC(=O)Cc1ccccc1 | 388
NCCCNCCCCNCCCNC(=O)[C@H](Cc1cccc(O)c1)NC(=O)Cc1ccccc1 | 98.2
NCCCCCCCCCCCCNC(=O)[C@H](Cc1cccc(O)c1)NC(=O)Cc1ccccc1 | 105
NCCCOCCCCOCCCNC(=O)[C@H](Cc1cccc(O)c1)NC(=O)Cc1ccccc1 | 50.9
CCCC(=O)N[C@@H](Cc1ccc(O)cc1)C(=O)NCCCOCCCCOCCCN | 72.7
CCCC(=O)N[C@@H](Cc1ccc(O)cc1)C(=O)NCCCCCCCCCCCCN | 15.1
CCCC(=O)N[C@@H](Cc1cccc(O)c1)C(=O)NCCCOCCCCOCCCN | 110
NCCCNCCCCNCCCNC(=O)[C@H](Cc1cccc(O)c1)NC(=O)CC1CCCCC1 | 59.8
NCCCOCCCCOCCCNC(=O)[C@H](Cc1cccc(O)c1)NC(=O)CC1CCCCC1 | 30.7
CCCC(=O)N[C@@H](Cc1cccc(O)c1)C(=O)NCCCCCCCCCCCCN | 104
CCCC(=O)N[C@@H](Cc1cccc(O)c1)C(=O)NCCCNCCCCNCCCN | > 1000
CCCC(=O)N[C@@H](Cc1ccc(O)cc1)C(=O)NCCCNCCCCNCCCN [PHILANTHOTOXIN 343] | 56.7

molecular target: T1, Acetylcholine receptor; alpha1/beta1/delta/gamma; experiment: Antagonist activity at human muscle-type nAChR (embryonic muscle) expressed in TE671 cells; (end value).; type: functional, cell-based, TE-671; how it was run: as §2

SMILES | IC50 [µM]
NCCCNCCCCNCCCNC(=O)[C@H](Cc1ccc(O)cc1)NC(=O)Cc1ccccc1 | 22.3
NCCCNCCCCNCCCNC(=O)[C@H](Cc1ccc(O)cc1)NC(=O)CC1CCCCC1 | 13.2
NCCCOCCCCOCCCNC(=O)[C@H](Cc1ccc(O)cc1)NC(=O)Cc1ccccc1 | 12.6
NCCCOCCCCOCCCNC(=O)[C@H](Cc1ccc(O)cc1)NC(=O)CC1CCCCC1 | 5.69
NCCCCCCCCCCCCNC(=O)[C@H](Cc1ccc(O)cc1)NC(=O)CC1CCCCC1 | 151
NCCCCCCCCCCCCNC(=O)[C@H](Cc1ccc(O)cc1)NC(=O)Cc1ccccc1 | 17.2
NCCCNCCCCNCCCNC(=O)[C@H](Cc1cccc(O)c1)NC(=O)Cc1ccccc1 | 10.1
NCCCCCCCCCCCCNC(=O)[C@H](Cc1cccc(O)c1)NC(=O)Cc1ccccc1 | 8.05
NCCCOCCCCOCCCNC(=O)[C@H](Cc1cccc(O)c1)NC(=O)Cc1ccccc1 | 25.3
CCCC(=O)N[C@@H](Cc1ccc(O)cc1)C(=O)NCCCOCCCCOCCCN | 10.9
CCCC(=O)N[C@@H](Cc1ccc(O)cc1)C(=O)NCCCCCCCCCCCCN | 0.79
CCCC(=O)N[C@@H](Cc1cccc(O)c1)C(=O)NCCCOCCCCOCCCN | 42.6
NCCCNCCCCNCCCNC(=O)[C@H](Cc1cccc(O)c1)NC(=O)CC1CCCCC1 | 5.33
NCCCOCCCCOCCCNC(=O)[C@H](Cc1cccc(O)c1)NC(=O)CC1CCCCC1 | 4.47
CCCC(=O)N[C@@H](Cc1cccc(O)c1)C(=O)NCCCCCCCCCCCCN | 2.43
CCCC(=O)N[C@@H](Cc1cccc(O)c1)C(=O)NCCCNCCCCNCCCN | 117
CCCC(=O)N[C@@H](Cc1ccc(O)cc1)C(=O)NCCCNCCCCNCCCN [PHILANTHOTOXIN 343] | 11.8

tested on: not listed separately; experiment: Tested for antagonist activity on non-NMDAR expressed in Xenopus Oocytes from rat brain mRNA.; type: functional, cell-based; how it was run: as §1

SMILES | IC50 [µM]
NCCCNCCCCNCCCNC(=O)[C@H](Cc1ccc(O)cc1)NC(=O)Cc1ccccc1 | 0.015
NCCCNCCCCNCCCNC(=O)[C@H](Cc1ccc(O)cc1)NC(=O)CC1CCCCC1 | 0.18
